Laboratory results reported in paper PMC12429009 (The FASEB Journal, 2025).
Entries after “also recorded” stand apart in the source; their conditions may differ. Where no end group is shown, it is not given here. The star is where a group is joined. 5FAM = O=C1OC2(c3ccc(O)cc3Oc3cc(O)ccc32)c2ccc(C(=O)*)cc21

Experiments:
[1] = target: T1, 14‐3‐3ζ WT (Homo sapiens, UniProt P63104); experiment: LiP‐MS; assay type: binding; conditions: 500 μM ATPγS
T1 sequence (P63104 1-245): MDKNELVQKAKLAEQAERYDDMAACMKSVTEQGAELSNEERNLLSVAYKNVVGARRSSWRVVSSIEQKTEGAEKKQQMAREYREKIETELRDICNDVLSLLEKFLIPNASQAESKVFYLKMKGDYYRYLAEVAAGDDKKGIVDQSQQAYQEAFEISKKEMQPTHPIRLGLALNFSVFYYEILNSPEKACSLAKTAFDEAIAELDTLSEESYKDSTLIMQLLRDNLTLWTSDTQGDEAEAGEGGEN

[2] = target: T1, 14‐3‐3ζ WT; assay type: binding; conditions: MST
Outline: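 Labelled peptide binding by thermophoresis with recombinant, TEV‐cleaved 14‐3‐3ζ WT. Protein from 32 μM serially diluted 2‐fold with 10 μM FAM‐peptide in FP buffer (50 mM Na‐HEPES pH 8.0, 150 mM NaCl, 10% glycerol), at varied ATP concentrations. Fluorescence counts and power set per manufacturer. Standard glass capillaries; fit in instrument software.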

[3] = target: T2, 14‐3‐3ζ Y82A (Homo sapiens, UniProt P63104, Y82A); experiment: ExoS peptide binding to 14‐3‐3ζ Y82A by microscale thermophoresis, effect of ATP; conditions: MST; different concentrations of ATP
T2 sequence (P63104 1-245 Y82A): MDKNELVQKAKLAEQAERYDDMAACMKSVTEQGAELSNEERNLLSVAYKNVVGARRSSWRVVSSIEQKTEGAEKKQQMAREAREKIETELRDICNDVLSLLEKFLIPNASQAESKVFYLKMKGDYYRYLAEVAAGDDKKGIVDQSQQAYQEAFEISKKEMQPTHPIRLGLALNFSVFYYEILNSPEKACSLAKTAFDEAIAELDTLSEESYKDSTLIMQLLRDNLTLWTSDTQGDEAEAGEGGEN
Outline: (§1)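 Purified untagged mutant 14‑3‑3ζ, starting at 32 μM, serially diluted 2‑fold in 10 μM FAM‑labeled peptide, in the FP binding buffer (50 mM Na‑HEPES pH 8.0, 150 mM NaCl, 10% glycerol), with ATP at several concentrations. Fluorescent counts and power set beforehand. Samples read in standard glass capillaries on a Monolith NT.115.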

[4] = target: T1, 14‐3‐3ζ WT; assay type: binding; conditions: FP, 25°C, 30 min; for effect on binding of mode 1 or mode 2 peptides to 14‐3‐3ζ: 1 mM ATP or ATPγS, peptide 62.5 nM, protein 8 to 0.0625 μM
Outline: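 Untagged recombinant 14‐3‐3ζ WT apoprotein (His‐tagged, expressed in E. coli BL21 DE3, Ni‐NTA then size exclusion, TEV‐cleaved) in 50 mM Na‐HEPES pH 8.0, 150 mM NaCl, 10% glycerol. N‐terminal FAM peptides fixed at 62.5 nM, protein titrated 8 to 0.0625 μM, ±1 mM ATP or ATPγS in binding buffer. 30 min at 25°C in the dark, then anisotropy read; K_D fitted.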

[5] = target: T3, 14‐3‐3ζ R55A (Homo sapiens, UniProt P63104, R55A); experiment: ExoS peptide binding to 14‐3‐3ζ R55A by microscale thermophoresis, effect of ATP; conditions: MST; different concentrations of ATP
T3 sequence (P63104 1-245 R55A): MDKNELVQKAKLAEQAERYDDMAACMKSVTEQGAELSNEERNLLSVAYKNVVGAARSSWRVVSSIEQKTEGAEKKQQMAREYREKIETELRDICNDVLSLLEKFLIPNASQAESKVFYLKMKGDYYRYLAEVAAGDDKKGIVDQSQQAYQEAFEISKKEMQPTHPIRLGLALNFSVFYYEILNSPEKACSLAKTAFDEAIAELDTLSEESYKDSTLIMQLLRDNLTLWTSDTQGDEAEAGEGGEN
Outline: as §1

[6] = tested on: 14‐3‐3ζ E180A; assay type: binding, human; conditions: FP; 1 mM ATP; 5FAM‐labeled ExoS peptide 62.5 nM, 25°C, 30 min
Outline: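 Recombinant human 14‑3‑3ζ mutant, His‑tagged, expressed in E. coli BL21 DE3, purified by Ni‑NTA and size exclusion, tag removed with TEV, buffer‑exchanged into 50 mM Na‑HEPES pH 8.0, 150 mM NaCl, 10% glycerol. N‑terminal FAM‑peptide held at 62.5 nM, protein titrated 8 to 0.0625 μM, 1 mM ATP in binding buffer. 25°C, dark, 30 min; anisotropy change read; K_D fitted.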

[7] = target: T3, 14‐3‐3ζ R55A; experiment: ExoS peptide binding to R55A by surface plasmon resonance, effect of ATPγS; conditions: SPR; 10 μM to 1 mM ATPγS with 10 μM peptide; HBS‐P pH 7.4; qualitative
Outline: (§2)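 Mutant 14‑3‑3ζ amine‑coupled to a CM5 chip at 4000 RU. ATPγS from 10 μM to 1 mM, together with 10 μM peptide, injected in HBS‑P (10 mM Na‑HEPES pH 7.4, 150 mM NaCl, 0.005% Tween‑20). RU changes on association and dissociation tracked; sensorgrams fitted to a 1:1 binding model.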

[8] = target: T1, 14‐3‐3ζ WT; experiment: Peptide binding to 14‐3‐3ζ WT by surface plasmon resonance, effect of ATPγS; conditions: SPR, HBS‐P pH 7.4
Outline: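 Amine coupling of recombinant 14‐3‐3ζ WT onto a CM5 chip to 4000 RU. Analyte 10 μM peptide with 10 μM to 1 mM ATPγS in HBS‐P (10 mM Na‐HEPES pH 7.4, 150 mM NaCl, 0.005% v/v Tween‐20). RU change during association and dissociation recorded. Sensorgrams fitted to a 1:1 binding model; relative response compared across ATPγS concentrations.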

[9] = target: T2, 14‐3‐3ζ Y82A; experiment: ExoS peptide binding to Y82A by surface plasmon resonance, effect of ATPγS; conditions: SPR; 10 μM to 1 mM ATPγS with 10 μM peptide; HBS‐P pH 7.4; qualitative
Outline: as §2

[10] = tested on: 14‐3‐3τ; conditions: cited from earlier work
[11] = target: T4, 14-3-3ζ WT (human), P63104; experiment: native gel or EMSA; conditions: remark: other sources report otherwise
T4 chain: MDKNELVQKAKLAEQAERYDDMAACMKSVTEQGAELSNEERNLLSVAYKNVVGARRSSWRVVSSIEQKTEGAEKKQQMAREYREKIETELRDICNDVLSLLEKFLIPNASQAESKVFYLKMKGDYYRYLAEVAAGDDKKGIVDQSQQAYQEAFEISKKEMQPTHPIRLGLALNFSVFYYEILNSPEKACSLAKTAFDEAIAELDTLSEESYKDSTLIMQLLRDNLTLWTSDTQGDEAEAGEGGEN

[12] = target: T5, 14-3-3ζ E180A (human, UniProt P63104 1-245, E180A); experiment: fluorescence polarisation
T5 sequence (looked up): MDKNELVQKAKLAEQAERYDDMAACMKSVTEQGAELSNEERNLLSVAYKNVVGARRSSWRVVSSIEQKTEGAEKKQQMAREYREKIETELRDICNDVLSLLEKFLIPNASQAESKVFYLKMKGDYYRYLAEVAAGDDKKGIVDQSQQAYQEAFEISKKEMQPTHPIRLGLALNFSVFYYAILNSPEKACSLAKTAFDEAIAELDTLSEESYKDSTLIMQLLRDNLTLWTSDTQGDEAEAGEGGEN

[13] = target: T6, 14-3-3ζ WT (human, UniProt P63104 1-245); experiment: fluorescence polarisation
T6 sequence (looked up): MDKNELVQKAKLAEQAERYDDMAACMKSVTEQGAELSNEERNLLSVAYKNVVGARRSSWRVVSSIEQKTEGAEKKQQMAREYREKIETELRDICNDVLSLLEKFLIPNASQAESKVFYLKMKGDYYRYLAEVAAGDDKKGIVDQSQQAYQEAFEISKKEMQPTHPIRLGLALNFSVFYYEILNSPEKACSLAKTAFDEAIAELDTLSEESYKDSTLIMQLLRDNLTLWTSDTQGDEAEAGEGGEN

[14] = target: T7, 14-3-3ζ Y82A (human, UniProt P63104 1-245, Y82A); experiment: MST
T7 sequence (looked up): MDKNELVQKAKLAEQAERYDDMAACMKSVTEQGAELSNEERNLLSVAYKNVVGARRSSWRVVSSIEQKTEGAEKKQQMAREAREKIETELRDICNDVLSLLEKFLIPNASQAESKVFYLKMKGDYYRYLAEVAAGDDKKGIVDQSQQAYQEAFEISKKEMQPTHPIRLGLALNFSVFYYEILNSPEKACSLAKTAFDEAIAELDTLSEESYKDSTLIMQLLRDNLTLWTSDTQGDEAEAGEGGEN

[15] = target: T8, 14-3-3ζ R55A (human, UniProt P63104 1-245, R55A); experiment: MST
T8 sequence (looked up): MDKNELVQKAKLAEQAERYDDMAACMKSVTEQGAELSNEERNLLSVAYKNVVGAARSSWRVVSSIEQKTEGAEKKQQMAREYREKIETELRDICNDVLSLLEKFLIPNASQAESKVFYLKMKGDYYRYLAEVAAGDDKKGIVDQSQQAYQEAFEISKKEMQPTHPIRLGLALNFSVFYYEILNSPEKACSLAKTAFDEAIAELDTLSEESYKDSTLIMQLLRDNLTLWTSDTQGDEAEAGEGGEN

In the case of Nc1ncnc2c1ncn2[C@@H]1O[C@H](COP(=O)(O)OP(=O)(O)OP(=O)(O)O)[C@@H](O)[C@H]1O [ATP], the “ATP binding site suggested by LiP‐MS” value [1] is reported as “there is a second ATP binding site at the dimer interface”, the “type of inhibition of ExoS peptide binding” value ([2]; 14‐3‐3ζ WT, ATP at the dimer interface) is reported as “as a non‐competitive inhibitor by binding to the dimer interface” and the “effect on binding of phosphopeptide to ζWT” value ([2]; FAM‐labeled peptide) is reported as “did not show any effect”. For the same molecule, the “effect on binding of ExoS peptide to ζWT” value ([2]; different concentrations of ATP) was “the binding of nonphosphorylated ExoS peptide decreased in the presence of ATP; also recorded: concentration‐dependent inhibition”, the “effect on binding of ExoS peptide to Y82A” value [3] was “did not affect the binding” and the “effect on binding of mode 1 or mode 2 peptides to 14‐3‐3ζ” value [4] was “no effect”. The “effect on binding of ExoS peptide to 14‐3‐3ζ WT” value ([4]; 1 mM ATP, 5FAM‐labeled ExoS peptide 62.5 nM) was “marginally but reproducibly decreased”, the “effect on binding of ExoS peptide to R55A” value [5] was “did not affect the binding” and the “effect on binding of ExoS peptide to E180A mutant” value [6] was “marginally but reproducibly decreased”.

In the case of Nc1ncnc2c1ncn2[C@@H]1O[C@H](CO[P@](=O)(O)O[P@](=O)(O)O[P@@](=O)(O)S)[C@@H](O)[C@H]1O [ATPγS], the “ATP binding site suggested by LiP‐MS” value [1] is reported as 81–91 residues which are part of the dimer interface, were exclusively protected by ATPγS, the “protection against Proteinase K cleavage (SDS PAGE)” value ([1]; 25°C, 30 min, Proteinase K 1:100, 1 min at 25°C) is reported as “protects the protein against proteolytic cleavage” and the “Log2 fold change of conformotypic peptide, ATPγS bound versus unbound” value ([1]; peptide YDDMAAC (19–25), C_SEMI, adjusted p 2.49E‐02) is reported as −1.0. The “Log2 fold change of conformotypic peptide, ATPγS bound versus unbound” value ([1]; peptide YDDMAACMK (19–27), FULL_TRP, adjusted p 6.47E‐03) was 1.8, the “effect on binding of mode 1 or mode 2 peptides to 14‐3‐3ζ” value [4] was “no effect” and the “effect on binding of nonphosphopeptide ExoS to R55A” value [7] was “definitive decrease”. For the same molecule, the “effect on binding of nonphosphopeptide ExoS to ζWT” value ([8]; 10 μM to 1 mM ATPγS with 10 μM peptide, qualitative) was “definitive decrease; also recorded: concentration‐dependent inhibition”, the “effect on binding of mode 2 phosphopeptide to 14‐3‐3ζ WT” value ([8]; 1 mM ATPγS) was “did not show any effect” and the “effect on binding of nonphosphopeptide ExoS to Y82A” value [9] was “definitive decrease”.

B1: 14‐3‐3τ: 14‐3‐3 tau paralog (protein, UniProt P27348 1-245, looked up)
14-3-3 protein theta: MEKTELIQKAKLAEQAERYDDMATCMKAVTEQGAELSNEERNLLSVAYKNVVGGRRSAWRVISSIEQKTDTSDKKLQLIKDYREKVESELRSICTTVLELLDKYLIANATNPESKVFYLKMKGDYFRYLAEVACGDDRKQTIDNSQGAYQEAFDISKKEMQPTHPIRLGLALNFSVFYYEILNNPELACTLAKTAFDEAIAELDTLNEDSYKDSTLIMQLLRDNLTLWTSDSAGEECDAAEGAEN
In the case of B1, the ATP/ADP exchange activity [10] is given as “has an ATP/ADP exchange activity”.

B2: 14-3-3ζ WT, P63104 1-245 (natural protein)
chain: MDKNELVQKAKLAEQAERYDDMAACMKSVTEQGAELSNEERNLLSVAYKNVVGARRSSWRVVSSIEQKTEGAEKKQQMAREYREKIETELRDICNDVLSLLEKFLIPNASQAESKVFYLKMKGDYYRYLAEVAAGDDKKGIVDQSQQAYQEAFEISKKEMQPTHPIRLGLALNFSVFYYEILNSPEKACSLAKTAFDEAIAELDTLSEESYKDSTLIMQLLRDNLTLWTSDTQGDEAEAGEGGEN
B2 gave a stoichiometry N [11] of 2.

B3: FAM-labeled nonphosphorylated ExoS peptide (5FAM-QGLLDALDLAS) (peptide)
peptide: 5FAM-QGLLDALDLAS
B3: binds [12]; binds [13]; binds [14]. B3: binds [15].
